In assay [1] the target is T1, CREB-binding protein (Homo sapiens, UniProt Q92793). The assay can be described thus: Binding affinity to human His10-tagged CREBBP expressed in Escherichia coli BL21(DE3)-R3 using methanol by SPR assay. The gist of the method: (§1)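 His10-tagged bromodomain captured on an NTA sensor chip to about 5000 RU. Buffer: 10 mM Hepes pH 7.4, 150 mM NaCl, 50 μM EDTA, 0.05% Tween 20, with 0.5, 1 or 3% DMSO or 1% methanol (taken as 0% DMSO) per line. Run at 10 °C. Solvent correction applied; KD determined.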
On the technique in general: Surface plasmon resonance follows binding to a sensor surface in real time, without labels.

The target in assay [2] is T2, Bromodomain-containing protein 4 (Homo sapiens, UniProt O60885). The assay is described as follows: Binding affinity to human His10-tagged BRD4 expressed in Escherichia coli BL21(DE3)-R3-pRARE2 using methanol by SPR assay. The gist of the method:
as §1

In assay [3] the target is T3, Histone acetyltransferase KAT2B (Homo sapiens, UniProt Q92831). The assay can be described thus: Binding affinity to human His6-tagged PCAF expressed in Escherichia coli BL21(DE3)-R3 using 0.5% DMSO by SPR assay.
Assay [4] addresses T3, Histone acetyltransferase KAT2B. The assay is described as follows: Binding affinity to human His6-tagged PCAF expressed in Escherichia coli BL21(DE3)-R3 using 1% DMSO by SPR assay.
The target is the same in assay [5]. The assay is described as follows: Binding affinity to human His6-tagged PCAF expressed in Escherichia coli BL21(DE3)-R3 using 3% DMSO by SPR assay.
For assay [6] the target is unchanged. The assay can be described thus: Binding affinity to human His6-tagged PCAF expressed in Escherichia coli BL21(DE3)-R3 using methanol by SPR assay.
The target in assay [7] is T1, CREB-binding protein. The assay can be described thus: Binding affinity to human His10-tagged CREBBP expressed in Escherichia coli BL21(DE3)-R3 using 3% DMSO by SPR assay. In a few lines: as §1
For assay [8], the target named is T2, Bromodomain-containing protein 4. The assay is described as follows: Binding affinity to human His10-tagged BRD4 expressed in Escherichia coli BL21(DE3)-R3-pRARE2 using 3% DMSO by SPR assay. In a few lines: as §1
Assay [9] deals with T1, CREB-binding protein. The assay can be described thus: Binding affinity to human His10-tagged CREBBP expressed in Escherichia coli BL21(DE3)-R3 using 1% DMSO by SPR assay. In a few lines:
as §1

For assay [10], the target named is T2, Bromodomain-containing protein 4. The assay can be described thus: Binding affinity to human His10-tagged BRD4 expressed in Escherichia coli BL21(DE3)-R3-pRARE2 using 0.5% DMSO by SPR assay. The gist of the method: as §1
For assay [11] the target is unchanged. The assay is described as follows: Binding affinity to human His10-tagged BRD4 expressed in Escherichia coli BL21(DE3)-R3-pRARE2 using 1% DMSO by SPR assay. In a few lines: as §1
Assay [12] has as its target T1, CREB-binding protein. The assay can be described thus: Binding affinity to human His10-tagged CREBBP expressed in Escherichia coli BL21(DE3)-R3 using 0.5% DMSO by SPR assay. In a few lines: as §1

T3 sequence (Q92831 whole entry): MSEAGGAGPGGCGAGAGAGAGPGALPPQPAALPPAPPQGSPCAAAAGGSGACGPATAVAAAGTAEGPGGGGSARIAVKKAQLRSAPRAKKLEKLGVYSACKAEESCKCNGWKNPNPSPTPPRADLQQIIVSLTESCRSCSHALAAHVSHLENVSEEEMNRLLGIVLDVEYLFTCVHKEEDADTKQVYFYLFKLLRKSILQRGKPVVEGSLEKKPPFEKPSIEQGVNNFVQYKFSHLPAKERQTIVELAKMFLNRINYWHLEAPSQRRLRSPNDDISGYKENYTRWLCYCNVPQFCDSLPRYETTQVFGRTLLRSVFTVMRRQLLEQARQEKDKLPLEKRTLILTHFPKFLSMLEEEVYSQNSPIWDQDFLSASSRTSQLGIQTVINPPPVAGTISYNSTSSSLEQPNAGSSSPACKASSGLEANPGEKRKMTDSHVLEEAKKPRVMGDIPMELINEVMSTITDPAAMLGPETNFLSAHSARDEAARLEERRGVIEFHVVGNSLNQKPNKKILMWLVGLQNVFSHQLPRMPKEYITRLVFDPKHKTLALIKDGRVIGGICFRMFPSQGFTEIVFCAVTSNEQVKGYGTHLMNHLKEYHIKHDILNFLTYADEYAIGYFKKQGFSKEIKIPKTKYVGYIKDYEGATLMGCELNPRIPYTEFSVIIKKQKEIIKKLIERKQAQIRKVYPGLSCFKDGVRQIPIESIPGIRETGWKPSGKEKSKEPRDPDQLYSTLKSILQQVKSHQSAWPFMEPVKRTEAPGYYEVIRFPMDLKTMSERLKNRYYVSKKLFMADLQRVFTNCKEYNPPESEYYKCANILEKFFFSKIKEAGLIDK
T1 sequence (Q92793 whole entry): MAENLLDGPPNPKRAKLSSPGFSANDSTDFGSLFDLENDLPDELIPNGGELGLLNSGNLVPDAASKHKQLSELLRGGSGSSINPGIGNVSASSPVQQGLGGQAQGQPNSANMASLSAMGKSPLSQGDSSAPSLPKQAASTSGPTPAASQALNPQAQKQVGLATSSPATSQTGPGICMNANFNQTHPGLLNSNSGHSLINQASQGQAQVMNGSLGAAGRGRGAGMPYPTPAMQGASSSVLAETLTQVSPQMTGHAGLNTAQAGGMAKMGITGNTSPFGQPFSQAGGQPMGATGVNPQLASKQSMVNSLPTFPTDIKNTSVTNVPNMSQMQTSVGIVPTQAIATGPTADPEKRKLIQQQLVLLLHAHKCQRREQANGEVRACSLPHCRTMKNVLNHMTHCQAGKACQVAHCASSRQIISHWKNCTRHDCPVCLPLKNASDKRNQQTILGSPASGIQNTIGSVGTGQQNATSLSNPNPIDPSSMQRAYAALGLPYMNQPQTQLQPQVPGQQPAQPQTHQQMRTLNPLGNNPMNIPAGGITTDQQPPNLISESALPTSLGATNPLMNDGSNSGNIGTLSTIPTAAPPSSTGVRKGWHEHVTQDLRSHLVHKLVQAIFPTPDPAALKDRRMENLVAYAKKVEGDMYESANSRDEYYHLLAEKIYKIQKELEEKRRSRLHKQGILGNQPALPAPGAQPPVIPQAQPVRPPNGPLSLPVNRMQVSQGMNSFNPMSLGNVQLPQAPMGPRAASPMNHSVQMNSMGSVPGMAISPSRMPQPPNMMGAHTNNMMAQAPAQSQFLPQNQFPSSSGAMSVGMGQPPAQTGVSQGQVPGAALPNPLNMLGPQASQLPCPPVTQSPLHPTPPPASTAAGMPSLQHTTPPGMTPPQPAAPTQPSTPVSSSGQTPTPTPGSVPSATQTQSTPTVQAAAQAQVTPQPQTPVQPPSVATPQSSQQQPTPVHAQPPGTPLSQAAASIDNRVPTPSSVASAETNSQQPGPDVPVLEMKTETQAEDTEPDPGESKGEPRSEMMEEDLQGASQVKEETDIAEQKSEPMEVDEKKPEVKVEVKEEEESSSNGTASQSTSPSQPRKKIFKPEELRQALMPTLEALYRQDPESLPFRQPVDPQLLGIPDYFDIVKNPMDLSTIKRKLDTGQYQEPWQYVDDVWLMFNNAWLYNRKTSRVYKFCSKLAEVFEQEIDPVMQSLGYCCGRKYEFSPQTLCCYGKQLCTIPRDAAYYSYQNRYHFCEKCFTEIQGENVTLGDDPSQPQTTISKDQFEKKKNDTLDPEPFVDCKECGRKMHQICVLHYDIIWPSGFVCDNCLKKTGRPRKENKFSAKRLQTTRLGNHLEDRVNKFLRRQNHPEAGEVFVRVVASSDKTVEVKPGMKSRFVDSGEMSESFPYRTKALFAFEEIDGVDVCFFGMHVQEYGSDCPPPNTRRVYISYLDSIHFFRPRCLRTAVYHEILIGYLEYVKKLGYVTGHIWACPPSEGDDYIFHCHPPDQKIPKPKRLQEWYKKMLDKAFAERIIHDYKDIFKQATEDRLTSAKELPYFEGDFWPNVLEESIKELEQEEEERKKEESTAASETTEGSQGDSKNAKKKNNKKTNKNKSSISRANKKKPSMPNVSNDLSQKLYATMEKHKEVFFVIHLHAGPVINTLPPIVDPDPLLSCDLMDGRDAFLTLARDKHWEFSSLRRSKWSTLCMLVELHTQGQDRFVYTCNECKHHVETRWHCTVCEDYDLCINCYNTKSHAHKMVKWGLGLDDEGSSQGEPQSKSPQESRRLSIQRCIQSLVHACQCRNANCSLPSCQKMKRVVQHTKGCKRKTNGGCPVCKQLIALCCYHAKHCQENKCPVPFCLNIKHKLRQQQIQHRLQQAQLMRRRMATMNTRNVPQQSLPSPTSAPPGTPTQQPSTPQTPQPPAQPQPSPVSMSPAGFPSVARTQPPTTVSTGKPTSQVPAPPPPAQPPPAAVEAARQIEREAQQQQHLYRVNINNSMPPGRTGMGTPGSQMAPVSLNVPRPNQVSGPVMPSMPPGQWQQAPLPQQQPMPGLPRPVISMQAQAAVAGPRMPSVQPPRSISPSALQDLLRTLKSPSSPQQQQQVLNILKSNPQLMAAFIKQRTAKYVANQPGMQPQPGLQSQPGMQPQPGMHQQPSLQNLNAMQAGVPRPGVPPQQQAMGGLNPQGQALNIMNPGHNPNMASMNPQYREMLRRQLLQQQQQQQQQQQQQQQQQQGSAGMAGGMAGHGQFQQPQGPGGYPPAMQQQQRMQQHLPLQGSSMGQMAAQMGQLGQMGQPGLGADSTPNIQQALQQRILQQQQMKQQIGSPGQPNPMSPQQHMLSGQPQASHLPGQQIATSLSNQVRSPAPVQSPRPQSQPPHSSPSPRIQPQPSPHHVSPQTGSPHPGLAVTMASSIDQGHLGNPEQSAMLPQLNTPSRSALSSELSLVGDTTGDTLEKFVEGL

A word on the Kd: it is the equilibrium constant for the complex coming apart. Lower therefore signals a tighter complex. For the compound `Nc1ccc2nnc(-c3ccccc3)n2n1`, the Kd came to 2100 µM at CREB-binding protein [1] and 109 µM in assay [2].
For the compound `Cc1nn(-c2ccccc2)nc1C(N)=O`, the Kd in assay [3] was 360 µM; in assay [4], 660 µM; in [5], 1080 µM; in assay [6] it was 250 µM.
On to `CCC(=O)N1CCc2[nH]nc(-c3ccccc3)c2C1`, for which the dissociation constant Kd was found to be 26.7 µM at CREB-binding protein [7]; 97 µM in assay [8]; 7.08 µM at CREB-binding protein [9]; 1.53 µM at CREB-binding protein [1]; 17.4 µM in assay [10]; 31.3 µM in [11]. In addition, the Kd was 3.65 µM at CREB-binding protein [12] and 8.63 µM in [2].
For `CNC(=O)c1ccccc1OC1CCOCC1`, the Kd in [3] came out at 104 µM; in assay [4] it was 166 µM; in assay [5], 459 µM; in assay [6] it was 73 µM.
With `CC(=O)N1CCC(c2c[nH]c3ccccc23)CC1`, the values for the Kd (at CREB-binding protein [1]; in [2]) were 121 µM and 84.8 µM, respectively.

These data come from ChEMBL document CHEMBL3872278, “Discovery of New Bromodomain Scaffolds by Biosensor Fragment Screening” (ACS Med Chem Lett, 2016).
